Test results from ChEMBL document CHEMBL3774344, “Role of a Preorganized Scaffold Presenting Four Residues of a GM-3 Lactone Mimetic on Melanoma Progression” (2016).
Activity calls are given as the source filed them. No cut-off for these calls is given here.

Legend:
A-375 [1] = assay: Antiinvasion activity in human A375 cells at 50 uM after 24 hrs in presence of cancer associated fibroblast by Boyden invasion assay; assay type: functional, cell-based
Procedure, shortened: (§1)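 A375 cells incubated under hypoxia (1% O2) with conditioned medium from CAFs (derived ex vivo from aggressive human melanoma) or HDFs, with or without 50 μM compound. Cells then assayed for 2D migration or invasion through reconstituted Matrigel barrier in Boyden chambers.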

A-375 [2] = assay: Antimigratory activity against human A375 cells at 50 uM after 24 hrs in presence cancer associated fibroblast by 2D-migration assay; assay type: functional, cell-based; procedure, shortened: as §1
A-375 [3] = assay: Inhibition of cell migration in human A375 cells at 50 uM after 24 hrs by 2D-migration assay in presence of 10% serum; assay type: functional; conditions: A-375, 24 h
Procedure, shortened: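 Cells treated with 50 μM compound, then allowed to migrate 24 h toward 10% serum chemoattractant. Cells counted in a randomly chosen field per filter. At least three independent experiments; mean and SD.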

A-375 [4] = assay: Inhibition of cell adhesion in human A375 cells at 50 uM measured from 1 to 3 hrs in presence of fibronectin by crystal violet staining based assay; assay type: functional
Procedure, shortened: (§2)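 A375 cells treated with 50 μM compound, then allowed to adhere to fibronectin-coated dishes for varying times up to 4 h, with no-fibronectin comparison. Percentage of adhered cells scored by crystal violet. At least three independent experiments; mean and SD.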

A-375 [5] = assay: Induction of apoptosis in serum-starved human A375 cells after 24 hrs by AnnexinV/PI-staining based flow cytometric analysis; assay type: functional, cell-based
Procedure, shortened: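 A375 cells serum-starved, detached and held in suspension for 24 h with compound. Apoptotic fraction measured by Annexin V–PI staining. At least three independent experiments; mean and SD.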

A-375 [6] = assay: Inhibition of cell adhesion in human A375 cells at 50 uM measured after 4 hrs in presence of fibronectin by crystal violet staining based assay; assay type: functional; conditions: A-375, 4 h; procedure, shortened: as §2
[7] = Antitumor activity against mouse B16F10 cells xenografted in C57BL/6 mouse assessed as reduction in tumor volume at 400 ug, ip administered on day 0 to 72 followed by tumor implantation on day 69 measured every 2 to 3 days relative to PBS-treated control; set-up: scale not given: the % may be the effect or the level left
A-375 [8] = assay: Inhibition of cell invasion in human A375 cells at 50 uM after 24 hrs by Boyden invasion assay in presence of 10% serum; assay type: functional; conditions: A-375, 24 h
Procedure, shortened: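 Cells treated with 50 μM compound, then placed in Boyden chambers (8 μm pores) with Matrigel 3D barrier and allowed to invade toward 10% serum for 24 h. Cells crossing the filter counted. At least three independent experiments; mean and SD.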

| SMILES | Activity (A-375 [1]) | Activity (A-375 [2]) | inhibition at 50 µM (A-375 [3]) | inhibition at 50 µM (A-375 [4]) | Activity (A-375 [5]) | inhibition at 50 µM (A-375 [6]) | Activity [7] | inhibition at 50 µM (A-375 [8]) |
| --- | --- | --- | --- | --- | --- | --- | --- | --- |
| CCCOc1c2cc(CCCn3cc(CCO[C@H]4O[C@H](CO)[C@H](O)C5=C4SC[C@]4(C[C@@H](O)[C@@H](O)[C@@H]([C@@H](O)CO)O4)O5)nn3)cc1Cc1cc(CCCn3cc(CCO[C@H]4O[C@H](CO)[C@H](O)C5=C4SC[C@]4(C[C@@H](O)[C@@H](O)[C@@H]([C@@H](O)CO)O4)O5)nn3)cc(c1OCCC)Cc1cc(CCCn3cc(CCO[C@H]4O[C@H](CO)[C@H](O)C5=C4SC[C@]4(C[C@@H](O)[C@@H](O)[C@@H]([C@@H](O)CO)O4)O5)nn3)cc(c1OCCC)Cc1cc(CCCn3cc(CCO[C@H]4O[C@H](CO)[C@H](O)C5=C4SC[C@]4(C[C@@H](O)[C@@H](O)[C@@H]([C@@H](O)CO)O4)O5)nn3)cc(c1OCCC)C2 | Active | Active | – | – | – | – | – | – |
| CC(C)=NOCC(=O)NCCCC[C@@H]1NC(=O)[C@H](CCCCNC(=O)CCCCC(=O)NCCCCCCO[C@H]2O[C@H](CO)[C@H](O)C3=C2SC[C@]2(C[C@@H](O)[C@@H](O)[C@@H]([C@H](O)CO)O2)O3)NC(=O)CNC(=O)[C@@H]2CCCN2C(=O)[C@H](CCCCNC(=O)CCCCC(=O)NCCCCCCO[C@@H]2O[C@@H](CO)[C@@H](O)C3=C2SC[C@@]2(C[C@@H](O)[C@@H](O)[C@@H]([C@H](O)CO)O2)O3)NC(=O)[C@H](C)NC(=O)[C@H](CCCCNC(=O)CCCCC(=O)NCCCCCCO[C@H]2O[C@H](CO)[C@H](O)C3=C2SC[C@]2(C[C@H](O)[C@H](O)[C@H]([C@@H](O)CO)O2)O3)NC(=O)CNC(=O)[C@@H]2CCCN2C(=O)[C@H](CCCCNC(=O)CCCCC(=O)NCCCCCCO[C@@H]2O[C@@H](CO)[C@@H](O)C3=C2SC[C@@]2(C[C@H](O)[C@H](O)[C@H]([C@@H](O)CO)O2)O3)NC1=O | Active | Active | 30% | ≤ 30% | Active | 50% | >50% | 30% |
